By pEC50 is commonly meant the negative decadic logarithm of the EC50, by convention in mol/L. What is called pIC50 is −log10 of the IC50, conventionally taken in molar units. A low value points to a high IC50.

Data set [1] has as its target T1, Muscarinic acetylcholine receptor M1 (Homo sapiens, UniProt P11229).
T1 sequence (P11229 whole entry): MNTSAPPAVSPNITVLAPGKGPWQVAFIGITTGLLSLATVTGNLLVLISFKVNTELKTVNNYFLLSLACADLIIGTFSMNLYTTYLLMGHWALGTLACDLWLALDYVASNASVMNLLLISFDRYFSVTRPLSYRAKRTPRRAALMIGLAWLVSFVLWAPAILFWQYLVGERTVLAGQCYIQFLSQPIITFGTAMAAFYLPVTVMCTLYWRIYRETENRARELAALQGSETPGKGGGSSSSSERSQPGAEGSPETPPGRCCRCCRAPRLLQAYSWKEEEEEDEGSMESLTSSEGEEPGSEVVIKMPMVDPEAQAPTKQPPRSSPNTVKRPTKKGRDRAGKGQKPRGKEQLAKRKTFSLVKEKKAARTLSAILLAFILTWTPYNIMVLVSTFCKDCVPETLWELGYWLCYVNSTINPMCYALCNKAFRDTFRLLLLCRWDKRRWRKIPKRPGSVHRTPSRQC
Put plainly: Agonist activity at human muscarinic M1 receptor expressed in HEK293T cells co-expressing Galpha subunit and PLC-beta3 by split luciferase complementation assay. It counts as cell-based.

Data set [2] deals with Muscarinic acetylcholine receptor. Put plainly: Displacement of [3H]-QNB from muscarinic receptor in rat brain membranes incubated for 45 mins under dark conditions by radioligand binding assay. It counts as cell membranes. An outline of the steps:
(§1)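 Rat brain cortex membranes (meninges and white matter removed, homogenized and centrifuged twice at 50,000 x g, stored at -80 °C). Each tube held 20 μg membrane protein, 200 pM [³H]QNB and competitor at varying concentrations in 10 mM Tris-HCl pH 7.0 with 6 mM MgCl₂, incubated 45 min at 25 °C. Nonspecific binding was defined with 2 μM atropine. Samples were filtered on glass fiber, washed twice with ice-cold buffer and counted by scintillation.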
(In general: Displacement assays read how much labelled ligand stays bound in the presence of the test substance.)

Data set [3] in a line: Chemical stability of the compound at 50 uM incubated for 120 mins under dark conditions by UV-vis spectroscopic analysis. Type of data set: physicochemical. The following applies: 2 h.
Data set [4] concerns the target Muscarinic acetylcholine receptor. Put plainly: Displacement of [3H]-QNB from muscarinic receptor in rat brain membranes incubated for 45 mins under irradiation exposure at 365 nm by radioligand binding assay. It counts as cell membranes. The essentials: as §1

In data set [1], `C[N+](C)(CC#CCOC1=NOCC1)CCCCCC[N+](C)(C)CC#CCOC1=NOCC1` had a pEC50 of 6.77.

Take `C[N+](C)(CC#CCOC1=NOCC1)Cc1cc(F)c(/N=N/c2c(F)cc(C[N+](C)(C)CC#CCOC3=NOCC3)cc2F)c(F)c1.[Br-].[Br-]`: the pIC50 in data set [2] is recorded as 6.82; in data set [4], 6.44. For the same molecule, the pEC50 in data set [1] stood at 8.97. Moreover, in data set [3], the Stability entry was “Stable”.

In data set [1], `C[N+](C)(CC#CCOC1=NOCC1)CCCCCCCCCC[N+](C)(C)CC#CCOC1=NOCC1` registered a pEC50 of 7.86.

For the molecule `C[N+](C)(CC#CCOC1=NOCC1)Cc1ccc(/N=N/c2ccccc2)cc1.[Br-]`, the pIC50 in data set [2] is recorded as 5.15; in data set [4] it was 5.13. The same molecule had a pEC50 in data set [1] of 5.49. For the same molecule, the Stability result in data set [3] is on record as “Stable”.

For the molecule `C[N+](C)(C)CC#CCOC1=NOCC1`, the pEC50 in data set [1] was 8.9.

The molecule `C[N+](C)(CC#CCOC1=NOCC1)Cc1cc(F)c(/N=N\c2c(F)cccc2F)c(F)c1.[Br-]` showed a pEC50 in data set [1] of 7.14. Further, the Stability entry in data set [3] is reported as “Stable”.

In turn, `C[N+](C)(CC#CCOC1=NOCC1)CCCC[N+](C)(C)CC#CCOC1=NOCC1` gave a pEC50 in data set [1] of 6.49.

`C[N+](C)(CC#CCOC1=NOCC1)Cc1ccc(/N=N\c2ccc(C[N+](C)(C)CC#CCOC3=NOCC3)cc2)cc1.[Br-].[Br-]`: the pEC50 in data set [1] is 7.49. For the same molecule, the Stability result in data set [3] was “Stable”.

In the case of `C[N+](C)(CC#CCOC1=NOCC1)Cc1cc(F)c(/N=N/c2c(F)cccc2F)c(F)c1.[Br-]`, the pIC50 in data set [2] was 5.25; in data set [4], 5.4. Moreover, in data set [1], the pEC50 stood at 7.2. In addition, the Stability result in data set [3] was “Stable”.

With `C[N+](C)(CC#CCOC1=NOCC1)CCCCCCCC[N+](C)(C)CC#CCOC1=NOCC1`, in data set [1], the pEC50 is 6.89.

Molecule `C[N+](C)(CC#CCOC1=NOCC1)Cc1ccc(/N=N\c2ccccc2)cc1.[Br-]` had a pEC50 in data set [1] of 5.68. The Stability entry in data set [3] was “Stable”.

In turn, `C[N+](C)(CC#CCOC1=NOCC1)Cc1cc(F)c(/N=N\c2c(F)cc(C[N+](C)(C)CC#CCOC3=NOCC3)cc2F)c(F)c1.[Br-].[Br-]` yielded a pEC50 in data set [1] of 8.3. The Stability entry in data set [3] is on record as “Stable”.

The values are drawn from ChEMBL document CHEMBL4316603, “Fluorination of Photoswitchable Muscarinic Agonists Tunes Receptor Pharmacology and Photochromic Properties” (J Med Chem, 2019).
